Experimental data as given in paper PMC5901721 (Cancer research, 2018).

Legend:
PKCγ = test: Kinase selectivity profiling, 115 kinase panel; format: biochemical; conditions: 1 µM compound; apparent Km for ATP
MRCKβ [1] = test: Out-sourced dose-response kinase assays; format: biochemical; conditions: Cheng-Prusoff equation
757 cancer cell lines = test: Cancer cell line screen; format: cell-based, human; conditions: 72 hours, up to 10 µM, p<0.05
Outline: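 757 human cancer cell lines spanning 45 cancer types were seeded in 1536-well plates and exposed to a 7-point, half-log dilution series of test compound with a top concentration of 10 μM.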

DMPK [2] = molecular target: T1, DMPK (Homo sapiens, UniProt Q09013); test: Kinase selectivity profiling, 115 kinase panel; format: binding; conditions: 1 µM compound
T1 sequence (Q09013 1-629): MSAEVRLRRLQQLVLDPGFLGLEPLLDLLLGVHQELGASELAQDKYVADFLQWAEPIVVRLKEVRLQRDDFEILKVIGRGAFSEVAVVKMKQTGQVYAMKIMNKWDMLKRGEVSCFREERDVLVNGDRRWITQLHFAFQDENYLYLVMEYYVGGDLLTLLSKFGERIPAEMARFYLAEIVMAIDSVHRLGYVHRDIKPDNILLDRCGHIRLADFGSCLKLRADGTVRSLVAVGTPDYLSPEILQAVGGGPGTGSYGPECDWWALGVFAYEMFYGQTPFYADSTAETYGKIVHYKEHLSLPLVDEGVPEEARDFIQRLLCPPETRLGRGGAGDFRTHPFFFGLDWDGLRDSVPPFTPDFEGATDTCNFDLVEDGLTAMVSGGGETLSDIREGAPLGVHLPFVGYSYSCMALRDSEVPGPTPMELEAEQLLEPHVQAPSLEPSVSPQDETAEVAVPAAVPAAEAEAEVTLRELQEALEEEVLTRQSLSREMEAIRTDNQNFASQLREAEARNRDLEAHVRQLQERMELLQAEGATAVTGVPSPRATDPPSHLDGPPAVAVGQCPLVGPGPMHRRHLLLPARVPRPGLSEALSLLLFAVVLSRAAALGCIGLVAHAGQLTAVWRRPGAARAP

MRCKβ [3] = test: In-house kinase assay Ki compared with out-sourced values; format: biochemical
DMPK [4] = molecular target: T1, DMPK; test: Competitive LanthaScreen Eu TR-FRET kinase binding assay; conditions: read-out: Kd DMPK; displacement of fluorescent tracer; Cheng-Prusoff equation
MRCKβ [5] = format: cell-based, human; conditions: MDA MB 231 cells, inducible kinase domains, 60 minutes
Outline: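 MDA MB 231 cells with doxycycline-inducible MRCKβ, ROCK1 or ROCK2 kinase domains were plated at 1.1×10⁵/well. After 24 h, 1 µg/ml doxycycline was given for 18 h, then test compound for 60 min. Lysis was in 50 mM Tris-HCl pH 7.4, 0.5% SDS with phosphatase inhibitors. pMLC2 was measured by quantitative western blot; mean ± SEM of 3-4 independent replicates.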

MRCKα [6] = test: MRCKα pS1003 western blot in HEK293 cells expressing FLAG-MRCKα; format: cell-based, human; conditions: 1 µM, 2 hours
Outline: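 HEK293 cells were transfected with 10 μg pEF-FLAG-MRCKα using a lipid reagent. After 48 h, they were treated 2 h with DMSO, 3 μM or 1 μM test compound. Cells were washed in PBS and lysed in 1% SDS, 50 mM Tris-HCl pH 7.4. Lysates were shredded and analysed by SDS-PAGE and western blot for MRCKα pS1003.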

MRCKα [7] = test: In vitro MRCKα autophosphorylation and MLC2 phosphorylation assay; format: biochemical; conditions: dephosphorylated immunoprecipitated FLAG-MRCKα
Outline: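 FLAG-MRCKα (wild type, K106M or S1003A) was expressed in HEK293 for 2 days and immunoprecipitated on beads. They were incubated with lysate of IPTG-induced bacteria expressing MLC2, with western blot read-out.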

skin papillomas = test: DMBA/TPA two-stage chemical carcinogenesis model of SCC; format: in vivo, mouse; conditions: topical 25 μg 5 times per week for 14 weeks
Outline: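 40 FVB mice received topical DMBA 25 μg in acetone on day 1. From day 5 they received TPA 4.7 μg in acetone three times weekly. From day 5, groups of 20 also got test compound 25 μg in 50 μL 80% DMSO or vehicle, 5 times/week for 14 weeks. Tumour size and number were recorded weekly, blinded. Culling was at 12 mm papilloma diameter. Data are mean ± SD, 20 mice.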

[8] = Skin and blood concentrations after topical application to FVB mice; format: in vivo; conditions: FVB mouse
Outline: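 FVB mice received topical test compound in 80% (v/v) DMSO under several regimens: once at 10 μg or 25 μg; 4 × 25 μg over 2 days; or 8 × 25 μg (4 days on, 2 off, 4 on), with vehicle controls. Mice were culled 2, 4, 8 or 24 h after the final dose. Skin and blood concentrations were measured by a contract laboratory; mean ± SD from 3 mice per condition.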

CDK9/Cyclin T1 = test: Kinase selectivity profiling, 115 kinase panel; format: biochemical; conditions: 1 µM compound
[9] = test system: MLC2 phosphorylation in SCC12 cells; test: MLC2 phosphorylation in SCC12 cells; format: cell-based, human
Outline: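 SCC12 cells were plated at 5×10⁵ per well of a 6-well plate. After 24 h, they were treated 2 h with DMSO or a dose range of test compound. Cells were washed in PBS, lysed in 1% SDS, 50 mM Tris-HCl pH 7.4, shredded, and analysed by SDS-PAGE western blotting for MLC2 phosphorylation.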

ROCK2 = test: Kinase selectivity profiling, 115 kinase panel; format: biochemical; conditions: 1 µM compound; apparent Km for ATP
TSSK1 (STK22D) = test: Kinase selectivity profiling, 115 kinase panel; format: biochemical; conditions: 1 µM compound
SCC12 cells [10] = test: Phalloidin F-actin immunofluorescence; format: cell-based, human; conditions: SCC12, 1 µM
Outline: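 SCC12 cells on glass coverslips were grown overnight, then given medium with 1 μM test compound or DMSO. Cells were fixed in 4% paraformaldehyde/PBS for 15 min and permeabilised with 0.5% Triton X-100 for 5 min. F-actin was stained with Alexa 488 phalloidin, mounted with DAPI and imaged by confocal microscopy.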

SCC12 cells [11] = test: Random migration; format: cell-based, human; conditions: SCC12, 0.4 μM, 6 hours
Outline: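 SCC12 cells were plated at 2×10⁴ per well of an image-lock 96-well plate. After 24 h, medium was changed to DMSO or 0.4 μM test compound. Individual cells were tracked over 6 h to give accumulated distance, Euclidean distance, velocity and directionality. Data are mean ± SEM of 120 cells; two-tailed unpaired t-tests.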

CDK2/Cyclin A = test: Kinase selectivity profiling, 115 kinase panel; format: biochemical; conditions: 1 µM compound
ROCK1 = test: Kinase selectivity profiling, 115 kinase panel; format: biochemical; conditions: 1 µM compound; apparent Km for ATP
SCC12 cells [12] = test: SCC12 cell viability; format: cell-based, human; conditions: 24 hour treatment
MRCKα pS1003 [13] = test: MRCKα pS1003 staining of mouse skin after topical treatment; format: in vivo; conditions: FVB mouse, topical 4 X 25 µg over 2 days
Outline: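 FVB mice (5 per group) received topical 25 μg test compound in 50 μL 80% (v/v) DMSO, or 50 μL vehicle. Four applications were given over 2 days. Mice were culled 2 h after the final treatment, and skin was taken for MRCKα pS1003 staining.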

[14] = Skin and blood concentrations at DMBA/TPA experimental endpoint; format: in vivo, mouse; conditions: DMBA/TPA mice, topical 25 μg 5 times per week
Outline: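 DMBA/TPA-initiated and promoted FVB mice were dosed topically with test compound 25 μg in 50 μL 80% (v/v) DMSO, 5 times per week. Skin and blood compound concentrations were measured by a contract laboratory at study end.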

MRCKα pS1003 [15] = test: MRCKα pS1003 immunohistochemistry in DMBA/TPA treated skin and papillomas; format: in vivo, mouse; conditions: DMBA/TPA mice, topical 25 μg 5 times per week
Outline: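 Skin sections from DMBA/TPA mice dosed topically with 25 μg test compound in 80% DMSO or vehicle were stained for MRCKα pS1003. Normal skin and papilloma areas were selected, cells auto-detected and cytoplasmic intensity measured. Histoscore = %low×100 + %medium×200 + %high×300. Data are mean ± SD from 19 mice per group; two-tailed unpaired t-tests.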

SCC12 cells [16] = test: SCC12 organotypic invasion assay; format: cell-based, human; conditions: SCC12, 0.4 μM, relative to DMSO vehicle
CDK9/Cyclin K = test: Kinase selectivity profiling, 115 kinase panel; format: biochemical; conditions: 1 µM compound
PKCα = test: Kinase selectivity profiling, 115 kinase panel; format: biochemical; conditions: 1 µM compound
SCC12 cells [17] = test: Operetta high content morphology analysis; format: cell-based, human; conditions: 2 hours
Outline: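 SCC12 cells were seeded at 1.5×10⁴ per 96-well and grown 24 h, then treated 2 h with DMSO or a dose range of test compound. Fixation was 4% PFA for 15 min, permeabilisation 0.5% Triton X-100 for 15 min, blocking 1% BSA for 30 min. Staining used phalloidin, DAPI and a whole-cell stain, followed by automated high-content imaging and morphology analysis.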

[18] = topical 25 µg twice per day for 2 days

## c1csc(-c2c[nH]c3nccc(N4CCC[C@@]5(CCCCN5)C4)c23)n1 [BDP8900]
PKCγ
  inhibition of PKCγ: > 75%
MRCKβ [1]
  minimum fold-selectivity for MRCKβ against all kinases tested (calculated Ki): 43 times
757 cancer cell lines
  number of cancer types significantly resistant relative to all cancer cell lines: 6
  number of cancer types significantly sensitive relative to all cancer cell lines: 10
DMPK [2]
  inhibition of DMPK: > 75%
MRCKβ [3]
  affinity (MRCKβ Ki determined in-house) higher than the DMPK Kd: 33 fold
DMPK [4]
  Kd: 0.8 nM
MRCKβ [5]
  selectivity of pMLC2 inhibition for MRCKβ relative to ROCK1 or ROCK2: > 562 times

## c1cc(-c2c[nH]c3nccc(N4CCC[C@@]5(CCCCN5)C4)c23)ncn1 [BDP9066]
MRCKα [6]
  pS1003 immunoreactivity: blocked
MRCKα [7]
  MRCKα S1003 autophosphorylation in vitro: blocked
  recombinant MLC2 phosphorylation by MRCKα in vitro: blocked
Skin papillomas
  average papilloma volume per mouse vs DMSO: significantly reduced
  total papilloma numbers per mouse vs DMSO: not different
  total tumor volume per mouse vs DMSO: significantly reduced
[8]; topical
  higher concentration in skin, repeated 25 μg doses relative to single 10 μg dose: 2.8 fold
[8]; [18]
  mean concentration in blood: 40 nM
  mean concentration in skin: 26000 nM
[8]; topical, single 25 μg or 8 X 25 μg
  level in blood after 24 hours: undetectable
[8]; topical, single 25 μg or 8 X 25 μg (either regimen)
  concentration in skin 24 hours after final dosing: over 16 μM
CDK9/Cyclin T1
  inhibition of CDK9/Cyclin T1: > 75%
[9]; SCC12 cells pMLC2
  increase in cellular potency relative to BDP5290: 5 fold
[9]; read-out: EC50 inhibition of MLC2 phosphorylation, SCC12 cells, 2 hours
  EC50: 64 nM
ROCK2
  inhibition of ROCK2: > 75%
TSSK1 (STK22D)
  inhibition of TSSK1 (STK22D): > 75%
MRCKβ [1]
  minimum fold-selectivity for MRCKβ against all kinases tested (calculated Ki): 27 times
SCC12 cells [10]
  bundling of filamentous actin at cortical and cytoplasmic regions: reduced
SCC12 cells [11]
  directionality of cell motility: No differences
  reduction of accumulated distance travelled: 21%
  reduction of mean Euclidean distance travelled: 18%
  reduction of mean cell velocity: 21%
757 cancer cell lines
  number of cancer types significantly resistant relative to all cancer cell lines: 4
  number of cancer types significantly sensitive relative to all cancer cell lines: 8
CDK2/Cyclin A
  inhibition of CDK2/Cyclin A: > 75%
ROCK1
  inhibition of ROCK1: > 75%
SCC12 cells [12]; all concentrations up to 0.5 µM
  SCC12 cell viability: unaffected
SCC12 cells [12]; SCC12 cells, 1 μM
  decrease in viability: 25%
DMPK [2]
  inhibition of DMPK: > 75%
MRCKα pS1003 [13]
  epidermal MRCKα pS1003 positive staining: significantly reduced
[14]
  compound in blood at experimental endpoint: undetectable
  mean concentration in skin at experimental endpoint: > 1000 nM
MRCKα pS1003 [15]
  MRCKα pS1003 histoscores in papillomas: reduced
  MRCKα pS1003 histoscores in the treated skin area: reduced
  MRCKα pS1003 immunohistochemistry staining: significant decreases
SCC12 cells [16]
  decrease in the percentage of invading cells: 50%
MRCKβ [3]
  affinity (MRCKβ Ki determined in-house) higher than the DMPK Kd: 42 fold
DMPK [4]
  Kd: 0.98 nM
CDK9/Cyclin K
  inhibition of CDK9/Cyclin K: > 75%
MRCKβ [5]
  selectivity of pMLC2 inhibition for MRCKβ relative to ROCK1 or ROCK2: > 100 times
PKCα
  inhibition of PKCα: > 75%
SCC12 cells [17]; SCC12, 0.5 μM
  proportion of irregularly shaped cells: increased
  proportion of regularly shaped cells: reduced proportions
SCC12 cells [17]; SCC12, dose range
  2D cell area: increased
  cell roundness: decreased
SCC12 cells [17]; SCC12, varying concentrations
  proportion of elongated cells: did not vary
